# In ChEMBL document CHEMBL3877291, “Structure-guided design of novel Trypanosoma brucei Methionyl-tRNA synthetase inhibitors” (Eur J Med Chem, 2016):
# System: not listed separately
# Assay: AUC in mouse at 50 mg/kg, administered through oral gavage by LC-MS analysis
# Type: ADME, organism-based
# Conditions: in vivo
# How it was run: (§1)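 Mice dosed by oral gavage at 50 mg/kg in 0.2 mL vehicle (7% tween80, 3% ethanol, 5% DMSO, 0.9% saline); plasma compound levels followed to give Cmax and AUC.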
row,AUC,SMILES
1,104 µM·h,Clc1cc(Cl)cc(CN[C@H]2CCCN(c3nc4nc(Cl)ccc4[nH]3)C2)c1

# System: Trypanosoma brucei
# Assay: (§2) Inhibition of Trypanosoma brucei 427 recombinant full length N-terminal 6His-tagged methionyl tRNA synthetase expressed in Escherichia coli assessed as decrease in incorporation of [3H]L-methionine into tRNA at 10 uM preincubated for 15 mins followed by Escherichia coli tRNA addition measured after 120 mins by scintillation counting method
# Conditions: not given
row,inhibition,SMILES
1,78%,Cc1cc2cc(C(=O)N3CCCC(c4nc5ccccc5[nH]4)C3)ccc2o1 (centres undefined)

# System: not listed separately
# Assay: Cytotoxicity against human HepG2 cells assessed as cell viability after 48 hrs by alamar blue assay
# Type: toxicity, cell-based
# Conditions: not given
# How it was run: (§3)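 CRL-1855 cells grown in RPMI and HepG2 cells in DMEM/F-12, both with 10% FBS, penicillin and streptomycin. Plated at 5 × 10^3 per well with serial compound dilutions in quadruplicate for 48 h. Alamar Blue added for a further 4 h at 37 °C, 5% CO2. OD570–600 viability referenced to untreated cells.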
row,SMILES,EC50 at 48 h
1,Clc1cc(Cl)cc(CNC2CCCN(c3nc4nc(Cl)ccc4[nH]3)C2)c1 (centres undefined),> 50 µM
2,Clc1cc(Cl)cc(CN[C@H]2CCCN(c3nc4nc(Cl)ccc4[nH]3)C2)c1,49 µM
3,O=C(Cc1cc(Cl)cc(Cl)c1)N1CCCC(c2nc3cc(Cl)ccc3[nH]2)C1 (centres undefined),35.4 µM
4,Clc1cc(Cl)cc(CNC2CCCC(c3nc4nc(Cl)ccc4[nH]3)C2)c1 (centres undefined),32.3 µM
5,CCN(CC)CCCC(C)Nc1c2ccc(Cl)cc2nc2ccc(OC)cc12 (centres undefined) [QUINACRINE],11.9 µM
6,Clc1cc(Cl)cc(CNCCCc2nc3ccc(Cl)nc3[nH]2)c1,45.6 µM
7,Clc1cc(Cl)cc(NCC2CCCN(c3nc4nc(Cl)ccc4[nH]3)C2)c1 (centres undefined),29.2 µM

# System: Trypanosoma brucei
# Assay: Antitrypanosomal activity against Trypanosoma brucei 427 bloodstream forms assessed as parasitic growth inhibition after 48 hrs by alamar blue assay
# Type: functional
# Conditions: Trypanosoma brucei, 427, 48 h
# How it was run: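 Bloodstream-form strain 427 trypomastigotes cultured in HMI-9 with 10% FBS, penicillin and streptomycin at 37°C, 5% CO2. Seeded at 1 × 10^4 per well, serial compound dilutions from 20 mM DMSO stocks, triplicate. Growth read with Alamar Blue at 48 h; pentamidine run as positive control in each assay.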
row,EC50,SMILES
1,0.082 µM,Clc1cc(Cl)cc(CNC2CCCN(c3nc4nc(Cl)ccc4[nH]3)C2)c1 (centres undefined)
2,15.3 µM,Clc1cc(Cl)cc(CNC2CN(c3nc4nc(Cl)ccc4[nH]3)C2)c1
3,0.58 µM,Clc1cc(Cl)cc(CN[C@@H]2CCC[C@H](c3nc4nc(Cl)ccc4[nH]3)C2)c1
4,0.039 µM,Clc1cc(Cl)cc(CN[C@H]2CCCN(c3nc4nc(Cl)ccc4[nH]3)C2)c1
5,> 20 µM,O=C(N[C@H]1CCCN(c2nc3nc(Cl)ccc3[nH]2)C1)c1cc(Cl)cc(Cl)c1
6,1.54 µM,Clc1cc(Cl)cc(CN[C@H]2CCN(c3nc4ccc(Cl)nc4[nH]3)C2)c1
7,1.4 µM,O=C(Cc1cc(Cl)cc(Cl)c1)N1CCCC(c2nc3cc(Cl)ccc3[nH]2)C1 (centres undefined)
8,0.359 µM,Clc1cc(Cl)cc(CNC2CCCC(c3nc4nc(Cl)ccc4[nH]3)C2)c1 (centres undefined)
9,0.307 µM,Clc1cc(Cl)cc(CNCCCc2nc3ccc(Cl)nc3[nH]2)c1
10,0.343 µM,Clc1cc(Cl)cc(NCC2CCCN(c3nc4nc(Cl)ccc4[nH]3)C2)c1 (centres undefined)

# Biological target: not listed separately
# Assay: Inhibition of Trypanosoma brucei methionyl tRNA synthetase preincubated for 15 mins followed by L-methionine substrate addition measured after 120 mins by ATP- depletion chemiluminescence assay
# Conditions: not given
# How it was run: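 Triplicate. Compound pre-incubated 15 min at room temperature with 50 nM TbMetRS, 200 µg/mL E. coli tRNA, 0.1 U/mL pyrophosphatase, 0.2 mM spermine, BSA, DTT, 25 mM HEPES-KOH pH 7.9, 10 mM MgCl2, 50 mM KCl, 2% DMSO. Started with 100 nM ATP and 32 µM L-methionine; after 120 min, Kinase-Glo luminescence read. IC50 from sigmoidal dose-response fit.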
row,IC50,SMILES
1,< 0.05 µM,Clc1cc(Cl)cc(CNC2CCCN(c3nc4nc(Cl)ccc4[nH]3)C2)c1 (centres undefined)
2,2.17 µM,Clc1cc(Cl)cc(CNC2CN(c3nc4nc(Cl)ccc4[nH]3)C2)c1
3,0.106 µM,Clc1cc(Cl)cc(CN[C@@H]2CCC[C@H](c3nc4nc(Cl)ccc4[nH]3)C2)c1
4,< 0.05 µM,Clc1cc(Cl)cc(CN[C@H]2CCCN(c3nc4nc(Cl)ccc4[nH]3)C2)c1
5,> 10 µM,O=C(N[C@H]1CCCN(c2nc3nc(Cl)ccc3[nH]2)C1)c1cc(Cl)cc(Cl)c1
6,< 0.05 µM,Clc1cc(Cl)cc(CN[C@H]2CCN(c3nc4ccc(Cl)nc4[nH]3)C2)c1
7,0.06 µM,O=C(Cc1cc(Cl)cc(Cl)c1)N1CCCC(c2nc3cc(Cl)ccc3[nH]2)C1 (centres undefined)
8,0.124 µM,Clc1cc(Cl)cc(CNC2CCCC(c3nc4nc(Cl)ccc4[nH]3)C2)c1 (centres undefined)
9,< 0.05 µM,Clc1cc(Cl)cc(CNCCCc2nc3ccc(Cl)nc3[nH]2)c1
10,< 0.05 µM,Clc1cc(Cl)cc(NCC2CCCN(c3nc4nc(Cl)ccc4[nH]3)C2)c1 (centres undefined)

# System: not listed separately
# Assay: Selectivity index, ratio of EC50 for human CRL-1855 cells to EC50 for Trypanosoma brucei 427 bloodstream forms
# Type: toxicity, cell-based
# Conditions: read-out: Ratio EC50
row,SMILES,selectivity ratio
1,Clc1cc(Cl)cc(CN[C@H]2CCCN(c3nc4nc(Cl)ccc4[nH]3)C2)c1,751

# System: not listed separately
# Assay: Cytotoxicity against human CRL-1855 cells assessed as cell viability after 48 hrs by alamar blue assay
# Type: toxicity, cell-based
# Conditions: not given
# How it was run: as §3
row,SMILES,EC50 at 48 h
1,Clc1cc(Cl)cc(CNC2CCCN(c3nc4nc(Cl)ccc4[nH]3)C2)c1 (centres undefined),46.2 µM
2,Clc1cc(Cl)cc(CN[C@H]2CCCN(c3nc4nc(Cl)ccc4[nH]3)C2)c1,29.3 µM
3,O=C(Cc1cc(Cl)cc(Cl)c1)N1CCCC(c2nc3cc(Cl)ccc3[nH]2)C1 (centres undefined),22.8 µM
4,Clc1cc(Cl)cc(CNC2CCCC(c3nc4nc(Cl)ccc4[nH]3)C2)c1 (centres undefined),33.1 µM
5,CCN(CC)CCCC(C)Nc1c2ccc(Cl)cc2nc2ccc(OC)cc12 (centres undefined) [QUINACRINE],2.12 µM
6,Clc1cc(Cl)cc(CNCCCc2nc3ccc(Cl)nc3[nH]2)c1,45.7 µM
7,Clc1cc(Cl)cc(NCC2CCCN(c3nc4nc(Cl)ccc4[nH]3)C2)c1 (centres undefined),15.4 µM

# System: Trypanosoma brucei
# Assay: as §2, with “1” for “10”
# Conditions: not given
row,inhibition,SMILES
1,20%,Cc1cc2cc(C(=O)N3CCCC(c4nc5ccccc5[nH]4)C3)ccc2o1 (centres undefined)

# System: Trypanosoma brucei
# Assay: Binding affinity to Trypanosoma brucei methionyl-tRNA synthetase assessed as change in melting temperature at 100 uM by SYPRO orange dye based thermal shift assay
# Conditions: not given
# How it was run: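 TbMetRS in 100 mM HEPES pH 7.5, 100 mM NaCl, 10 mM ATP-Mg with SYPRO Orange; compound at 100 µM final. Fluorescence measured in triplicate from 25 to 90 °C in 0.2 °C steps. Tm taken as the temperature of the first-derivative maximum.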
row,ΔTm,SMILES
1,18.4 °C,Clc1cc(Cl)cc(CNC2CCCN(c3nc4nc(Cl)ccc4[nH]3)C2)c1 (centres undefined)
2,6.4 °C,Clc1cc(Cl)cc(CNC2CN(c3nc4nc(Cl)ccc4[nH]3)C2)c1
3,13.1 °C,Clc1cc(Cl)cc(CN[C@@H]2CCC[C@H](c3nc4nc(Cl)ccc4[nH]3)C2)c1
4,19 °C,Clc1cc(Cl)cc(CN[C@H]2CCCN(c3nc4nc(Cl)ccc4[nH]3)C2)c1
5,0 °C,O=C(N[C@H]1CCCN(c2nc3nc(Cl)ccc3[nH]2)C1)c1cc(Cl)cc(Cl)c1
6,11.4 °C,Clc1cc(Cl)cc(CN[C@H]2CCN(c3nc4ccc(Cl)nc4[nH]3)C2)c1
7,7.2 °C,O=C(Cc1cc(Cl)cc(Cl)c1)N1CCCC(c2nc3cc(Cl)ccc3[nH]2)C1 (centres undefined)
8,14.2 °C,Clc1cc(Cl)cc(CNC2CCCC(c3nc4nc(Cl)ccc4[nH]3)C2)c1 (centres undefined)
9,12.8 °C,Clc1cc(Cl)cc(CNCCCc2nc3ccc(Cl)nc3[nH]2)c1
10,14.4 °C,Clc1cc(Cl)cc(NCC2CCCN(c3nc4nc(Cl)ccc4[nH]3)C2)c1 (centres undefined)

# System: not listed separately
# Assay: Cmax in mouse at 50 mg/kg, administered through oral gavage by LC-MS analysis
# Type: ADME, organism-based
# Set-up: dose 50 mg/kg, route oral
# Conditions: in vivo
# How it was run: as §1
row,Cmax,SMILES
1,37.6 µM,Clc1cc(Cl)cc(CN[C@H]2CCCN(c3nc4nc(Cl)ccc4[nH]3)C2)c1
